Assay results reported in ChEMBL document CHEMBL3621183, “Discovery and crystallography of bicyclic arylaminoazines as potent inhibitors of HIV-1 reverse transcriptase” (Bioorg Med Chem Lett, 2015).
Values after ≈ are worked out from the molar mass of the structure shown.

Key:
[1] = system: MT2; assay: Cytotoxicity against human MT2 cells assessed as growth inhibition by MTT assay; format: cell-based
[2] = system: Human immunodeficiency virus 1; assay: Antiviral activity against HIV1 3B harboring reverse transcriptase K103N/Y181C double mutant infected in human MT2 cells assessed as protection against viral infection by MTT assay; format: functional, organism-based
Method in brief: (§1)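 MT-2 human T-cells infected with the HIV-1 IIIB strain carrying the listed RT mutation. […] Triplicate samples at each concentration. Compounds were >95% pure by HPLC.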

[3] = system: Human immunodeficiency virus 1; assay: Antiviral activity against wild type HIV1 3B infected in human MT2 cells assessed as protection against viral infection by MTT assay; format: functional, organism-based; settings: Human immunodeficiency virus 1, 3B
Method in brief: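 HIV-1 IIIB strain tested in MT-2 human T-cells. […] Triplicate samples at each concentration.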

[4] = system: Human immunodeficiency virus 1; assay: Antiviral activity against HIV1 3B harboring reverse transcriptase Y181C mutant infected in human MT2 cells assessed as protection against viral infection by MTT assay; format: functional, organism-based; method in brief: as §1
[5] = Aqueous solubility of the compound in Britton-Robinson buffer at pH 6.5 at 25 degC by shake flask method; format: physicochemical
Method in brief: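 Shake-flask method. Supernatant collected through a 0.2 μm syringe filter and quantified by UV-vis spectrophotometry.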

[6] = Human immunodeficiency virus 1, 3B, MT2, read-out: EC50

Structure (SMILES) | CC50 [1] [nM] | EC50 ([2]; mt2) | EC50 [3] [nM] | EC50 ([4]; mt2) | EC50 [2, 6] [nM] | EC50 [4, 6] [nM] | solubility thermodynamic [5] [µg/mL]
N#Cc1ccc(Nc2nccc(Nc3ccn4cc(C#N)cc4c3)n2)cc1 | > 100000 | Not Active | 200 | Not Active |  |  | 
Cc1cn2cc(C#N)cc2cc1Nc1ccnc(Nc2ccc(C#N)cc2)n1 | 72000 |  | 30 |  | 6200 | 510 | 
Cc1c(Nc2ccnc(Nc3ccc(C#N)cc3)n2)ccn2cc(C#N)cc12 | > 100000 |  | 1.4 |  | 170 | 26 | 
Cc1cn2cc(C#N)cc2c(C)c1Nc1ccnc(Nc2ccc(C#N)cc2)n1 | 10100 |  | 1 |  | 39 | 0.57 | 8.2 (≈ 21.6 µM)
N#Cc1ccc(Nc2nccc(Nc3cc4cc(C#N)cn4cc3F)n2)cc1 | 76000 |  | 200 |  | 4600 | 1600 | 
N#Cc1ccc(Nc2nccc(Nc3c(F)cn4cc(C#N)cc4c3F)n2)cc1 | 1000 | Not Active | 1.4 |  |  | 98 | 
Cc1cn2cc(C#N)cc2c(C)c1Nc1ncnc(Nc2ccc(C#N)cc2)n1 | 16000 |  | 0.52 |  | 32 | 7.1 | 33.1 (≈ 87 µM)
Cc1cn2cc(C#N)cc2c(C)c1Nc1nc(Cl)nc(Nc2ccc(C#N)cc2)n1 | 38000 | Not Active | 14000 | Not Active |  |  | 
N#Cc1ccc(Nc2ncnc(Nc3c(F)cn4cc(C#N)cc4c3F)n2)cc1 | 20000 |  | 2.7 |  | 2200 | 230 | 
Cc1c(Nc2nc(Nc3ccc(C#N)cc3)nc(OCCCN3CCOCC3)n2)ccn2cc(C#N)cc12 | 10000 | Not Active | 1900 | Not Active |  |  | 
N#Cc1ccc(Nc2nccc(Nc3ccc4cc(C#N)ccc4c3)n2)cc1 | > 100000 |  | 24 |  | 520 | 170 | 
Cc1c(Nc2ccnc(Nc3ccc(C#N)cc3)n2)ccc2cc(C#N)ccc12 | > 100000 |  | 7 |  | 130 | 8.5 | 
Cc1cc2cc(C#N)ccc2c(C)c1Nc1ccnc(Nc2ccc(C#N)cc2)n1 | 7800 |  | 2.9 |  | 6.9 | 2.2 | 12.2 (≈ 31.2 µM)
N#Cc1ccc(Nc2nccc(Nc3ccc4cc(C#N)ccc4c3F)n2)cc1 | 45000 |  | 6 |  | 790 | 70 | 
N#Cc1ccc(Nc2nccc(Nc3c(F)cc4cc(C#N)ccc4c3F)n2)cc1 | 4800 |  | 1.8 |  | 50 | 6 | 
Cc1cc2cc(C#N)ccc2c(C)c1Nc1ncnc(Nc2ccc(C#N)cc2)n1 | 9500 |  | 1.1 |  | 7 | 1.3 | 28.7 (≈ 73.3 µM)
Cc1cc2cc(C#N)ccc2c(C)c1Nc1nc(Cl)nc(Nc2ccc(C#N)cc2)n1 | 7500 |  | 2.3 |  | 67 | 41 | 
N#Cc1ccc(Nc2ncnc(Nc3c(F)cc4cc(C#N)ccc4c3F)n2)cc1 | > 100000 |  | 1.2 |  | 65 | 7 | 
N#Cc1ccc(Nc2nc(Nc3ccc4cc(C#N)ccc4c3)nc(OCCCN3CCOCC3)n2)cc1 | 1200 |  | 120 | Not Active | 150 |  | 
Cc1c(Nc2nc(Nc3ccc(C#N)cc3)nc(OCCCN3CCOCC3)n2)ccc2cc(C#N)ccc12 | 5900 |  | 21 |  | 98 | 58 | 
N#Cc1ccc(Nc2nc(Nc3ccc4cc(C#N)ccc4c3F)nc(OCCCN3CCOCC3)n2)cc1 | 3800 |  | 36 |  | 180 | 160 | 
Cc1cc2cc(C#N)ccc2c(C)c1Nc1nc(Nc2ccc(C#N)cc2)nc(OCCCN2CCOCC2)n1 | 17000 |  | 17 |  | 16 | 36 | 
